Compound activity deposited in PubChem by several laboratories.
Shown are actives, neighbours in structure and some others; about 4.9% of the full set was active somewhere.
APP 5'UTR act: activates APP 5'UTR luciferase reporter; activation, % at 2 µM; 1% of 190,000 active; SH-SY5Y APP 5'UTR luciferase reporter, luminescence; zero percent = DMSO vehicle wells;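 active = activation above a set limit, based on mean plus 3 SD of controls, cut at about 140% in these data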
STAT1 act: activators of IFN-gamma induced STAT1 signaling; NIH 3T3 STAT1-luciferase reporter, luminescence; 100% = IFN-gamma alone, no compound; activation (% of control), % at 5.5 µM; 2.6% of 200,000 active; AID 932;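 active = activation above the screen-wide mean activation plus 3 SD, cut at about 130% in these data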
STAT3 inh: inhibitors of IL-6 induced STAT3 signaling. U3A cells, IL-6 STAT3-luciferase reporter, luminescence; host cell line lacks STAT1. inhibition, % at 5.5 µM. 0.89% of 190,000 active;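 active = inhibition above the mean inhibition across all screened compounds plus 3 SD, cut at about 44% in these data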
STAT3 act: increases IL-6 driven STAT3 reporter signal; U3A cells, IL-6 STAT3-luciferase reporter, luminescence; 100% = signal with IL-6 EC80 alone; activation (% of control), % at 5.6 µM; 0.91% of 190,000 active; AID 871;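 active = activation above the screen-wide mean of compound activation plus 3 SD, cut at about 130% in these data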
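system = STAT3-luciferase reporter U3A cells | reagent = IL-6 stimulus at 33 ng/mL final | timing = 1 h compound pre-exposure, 6 h IL-6 stimulation, 37 °C | measured by = luminescence | evaluation = % activation versus median of IL-6-stimulated wells | control set = IL-6-only wells as 100% reference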
STAT1 blocker: reduces IFN-gamma driven STAT1 reporter signal; 0.35% of 200,000 active; NIH 3T3 STAT1-luciferase reporter, luminescence; inhibition, % at 5.5 µM;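 active = inhibition above a set limit, the mean inhibition across all tested compounds plus 3 SD, cut at about 34% in these data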
NF-kB expr up: raises NF-kB expression in human neuronal cells | NF-kB reporter expression; active compounds read high | fold change at 12.5 µM | 1.6% of 190,000 active | AID 1239; in the data active = fold change above about 3.3
Large screens that a line does not name were inactive.

O=C(c1ccc(F)cc1)c1ccc(N2CCCC2)cc1	STAT1 act 138
COc1cc(SC)ccc1C(=O)Nc1cccc(C)n1	APP 5'UTR act 243.6, STAT1 act 143.8
CN1c2cccc3cccc(c23)N(C)C1(C)C	NF-kB expr up 4.07
Cn1ncc(Cl)c1C(=O)N1CCCc2ccccc21	none
CC(C)(O)C#Cc1ccc(C(=O)NCc2ccccc2)s1	none (no result: NF-kB expr up)
Cc1cc(/C=c2/sc3nc4ccccc4n3c2=O)c(C)n1-c1ccccn1	STAT3 inh 104, STAT1 blocker 86
CC(=O)/C(N=Nc1ccc2c(c1)OCO2)=C(\C)O	STAT1 act 138
CC1CCCN(Cc2cccc(Oc3ccccc3)c2)C1 (stereo not given)	none
O=c1[nH]c(S)nc2sc3c(c12)CCCC3	none
CC(=O)Nc1cc2nn(-c3ccccc3)nc2cc1Cl	STAT1 act 131.4, NF-kB expr up 5.31
Cc1ccccc1-c1noc(-c2ccccc2F)n1	STAT1 act 139, NF-kB expr up 6.8
Cc1cc(-c2ccc(C(=O)O)s2)cnc1N	STAT1 act 129
N#Cc1ccccc1OCCOCCNC1CCCC1	none
Cc1sc2nc(SCC(=O)C(C)(C)C)n(Cc3ccco3)c(=O)c2c1C	none
COc1ccc2c3c(cccc13)N(C)N=C2C	none
Cc1[nH]n(-c2cccc(Cl)c2)c(=O)c1C=NCc1ccco1	APP 5'UTR act 145, NF-kB expr up 6.7
O=C(Nc1ccc(S(=O)(=O)N2CCCCC2)cc1)c1ccc(CN2CCc3ccccc3C2)cc1	STAT3 inh 86.8
O=C(/C=C\Nc1ccccn1)c1ccccc1	APP 5'UTR act 157, STAT3 inh 85, STAT1 blocker 45, NF-kB expr up 3.5
COc1nc(C)ccc1-c1noc(-c2ccccn2)n1	NF-kB expr up 4.2
Cn1c(Oc2ccc(Cl)cc2)c(C=O)c2ccccc21	STAT3 act 141.0
COc1ccc(OC)c2c1sc(=NC(=O)C(C)(C)C)n2C	none
Cc1nn(-c2ccccc2)c(Cl)c1/C=N/NC(=O)c1ccc(NS(=O)(=O)c2cccs2)cc1	STAT1 act 137
COc1ccc2c(c1)CCc1c(C(=O)NCCN3CCOCC3)noc1-2	none
Cc1ccc(-c2csc(NC(=O)c3cc([N+](=O)[O-])ccc3N3CCOCC3)n2)cc1	none
CCN(CC)C(=O)c1sc2nc(-c3ccc(OC)cc3)cn2c1C	STAT1 act 143
C=C(C)C1CC=C(C)/C(=N/NC(=O)COc2ccccc2Cl)C1 (stereo not given)	none
COc1ccc(NC(=O)CSc2nc3c([nH]c4ccccc43)c(=O)n2C)cc1	STAT3 act 135.4
O=C(Nc1cccc(F)c1)c1ccco1	none
COc1ccc(/C=N/NC(=O)c2[nH]c3ccc(Br)cc3c2-c2ccccc2)cc1	STAT3 act 152
COc1ccc(/C=C(\C#N)C(=O)OCC(=O)Nc2ccc(-c3nc4ccc(C)cc4s3)cc2)cc1	APP 5'UTR act 184.5, NF-kB expr up 4.5
Nc1nonc1C(=O)N/N=C/c1ccncc1	none
Fc1ccc(-n2ncc3c(SCc4cccnc4)ncnc32)cc1	NF-kB expr up 3.4
N#CCC(=O)Nc1ccc(C(=O)OCC(=O)c2ccc3c(c2)OCCO3)cc1	NF-kB expr up 4.6
COc1ccc(-c2cc(C(=O)N3CCCCC3)no2)cc1OC	STAT1 act 132
O=C(Nc1ccccn1)Nc1cccs1	STAT1 act 132
Cc1ccccc1NC(=S)NC1(C)CCS(=O)(=O)C1 (stereo not given)	none
O=C(Nc1cccc(F)c1)Nc1ccccn1	STAT1 act 148
CC1=CC(C)=Nc2ccccc2N1	STAT1 act 129
CC(=O)c1c(C)[nH]c(C(=O)Nc2nc(C)cs2)c1C	STAT3 inh 84.8, STAT1 blocker 70.3
CCCCC(=O)Nc1nc2ccc(C(=O)OC)cc2s1	STAT1 act 129
Cc1ccc2sc(-c3ccc(NC(=O)c4cc(-n5cnnc5)ccc4Cl)cc3)nc2c1	APP 5'UTR act 156, STAT1 act 149
COc1ccc(C(=O)c2sc3nc(-c4ccccc4)ccc3c2N)cc1	none
Cc1cc(OCc2ccc(C(=O)NN=C3CCCC3)cc2)ccc1Cl	STAT1 act 130
COc1cccc2c(=O)cn[nH]c12	none
Nc1c(-c2ccccc2)cnn1-c1cccc(C(F)(F)F)c1	STAT1 act 143
O=C(/C=C/c1ccco1)Nc1cccc2cccnc12	none
CC1=Nc2ccccc2N=C(N)C1c1ccccc1 (stereo not given)	APP 5'UTR act 191.9, STAT1 act 146.1
Cc1cccc(N2CCN(Cc3nc(CC4CC4)no3)CC2)n1	none
O=C(Nc1ccccc1)c1cc(N2CCOCC2)nc2ccccc12	none
CN1CCCN(Cc2nc(-c3cccc(C(F)(F)F)c3)no2)CC1	none
Cc1cc(NC(=O)COC(=O)c2cccc(OCc3ccccc3)c2)no1	none
Clc1ccc(-c2csc(Nc3ccccc3)[n+]2Cc2ccco2)c(Cl)c1	STAT1 act 140
COc1ccc(N(CC(=O)NCCC2=CCCCC2)S(=O)(=O)c2ccc(C)cc2)cc1	none
Cn1c(=O)[nH]c(=O)c2cc(C(=O)c3cc(F)ccc3O)cnc21	none
C=CCNc1nc(N)c(C(=C(C#N)C#N)c2ccc(Br)cc2)s1	none (no result: APP 5'UTR act)
CN(C)c1ccc(N=c2sc3ccccc3n2C)cc1	STAT1 act 138.0, NF-kB expr up 4.6
O=C(COC(=O)c1cncc(Br)c1)Nc1ccc2c(c1)OCO2	none
CCC(C)(C)n1nnnc1C(c1ccc(O)cc1)N1CCc2ccccc2C1 (stereo not given)	none
CCc1cccc(CC)c1NC(=S)N(CCN(C)C)C(C)c1cccnc1 (stereo not given)	none
Cc1ocnc1C(=O)Nc1ccc(Cl)cc1	STAT1 act 131
Cc1cc(C)nc(SCC(=O)Nc2nonc2N)n1	none
O=C(N/N=C/c1c(Cl)cccc1Cl)c1cccc(F)c1	none
CC(=O)Oc1ccc2c(=O)c(-c3ccccc3)coc2c1	STAT1 act 131
CCn1c2c(c(=N)c3c1CCC3)CCC2	none
COc1ccc(CCNC(=O)c2c(N)no[n+]2[O-])cc1OC	none
COc1ccc(N=Cc2nc(-c3ccco3)oc2O)cc1	STAT1 act 136
O=C(Cc1c(Cl)cccc1Cl)Nc1cccnc1	none
COc1ccc(Oc2c(C=O)c3ccccc3n2C)cc1	none
NC(=O)c1cc2ccccc2o/c1=N/NC(=O)c1cccs1	STAT1 act 134
